Experimental data as given in PubChem BioAssay AID463177 (The Scripps Research Institute Molecular Screening Center, 2010).
Active and inactive are the calls of the source.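 How the source made its calls: active means apoptotic subG1 cells at or above 20% at some dose above 100 nM; inactive means subG1 cells below 20% at every dose.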

Experiment: apoptosis induction in parental HeLa cells, late-stage follow-up, counter-screen for Wee1 degradation inhibitor project, cell-based, FACS (AID 463177)
Details: PI FACS subG1 fraction, 20 h; G1 fraction: G1 phase cells, at 5 µM; G2 fraction: G2 phase cells, at 5 µM; S fraction: S phase cells, at 5 µM; subG1 cells, higher = apoptosis: at 5 µM (top of the series)
Procedure, shortened: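 Test system – parental HeLa cells, untransfected · Compound dosing – 7-point dose series, nominal top concentration 5 µM · Incubation – compound exposure 20 h, then overnight ethanol fixation at -20 °C · Measured by – flow cytometry of propidium iodide DNA stain with RNase A, ethanol-fixed cells · Read-out – Cell-cycle phase fractions (%), subG1 marking apoptosis · Control set – DMSO vehicle reference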

O=[N+]([O-])c1cccc2[nH]c(CNc3nc(N4CCOCC4)nc4c3ncn4-c3ccsc3)nc12
G1 fraction: 41.5%
G2 fraction: 9.18%
S fraction: 22.8%
subG1 cells, higher = apoptosis: 26.3% (active)

c1ccc2[nH]c(CNc3nc(N4CCOCC4)nc4c3ncn4-c3ccsc3)nc2c1
G1 fraction: 24.9%
G2 fraction: 4.14%
S fraction: 22.5%
subG1 cells, higher = apoptosis: 47.6% (active)
